Tests used:
[1] = Toxicity and pathology studies; assay type: in vivo, mice
Outline: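 Female athymic nude mice (5–6 wk, 18–22 g) were dosed IV weekly during therapeutic treatment. Mice for histology received four doses of 1 mg/kg each. Serum AST, ALT and BUN were measured, with BUN taken 7 days after the last dose. Heart, liver, spleen, lung and kidney were formalin-fixed, H&E-stained and imaged by light microscopy. Data are mean ± SEM, compared by one-way ANOVA.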

[2] = Biodistribution of Pt in A375M tumor-bearing mice; assay type: in vivo; settings: 1 mg/kg Pt IV, 24 h post injection
[3] = cited from earlier work
[4] = cited from earlier work; remark: listed apart in the source

Row | SMILES | nephrotoxicity (kidney H&E histology) ([1]; four doses, 1 mg/kg each) | BUN versus control group ([1]; measured 7 days after the last treatment) | ALT ([1]; serum, after treatment) | AST ([1]; serum, after treatment) | accumulation in tumors, injected dose (ID) per gram [2] [% ID/g] | anti-tumor efficacy [3] | solubility in water and organic solvents [4]
1 | [NH2][Pt]([NH2])([Cl])[Cl] [CDDP, cisplatin] | glomeruloscelorsis, tubular cell atrophy, and cystic dilatation of renal tubes | no significant difference | fell within the normal range | fell within the normal range | 1.2 | – | –
2 | [NH2][Pt]([NH2])([I])[I] [CDDP-I, iodinated cisplatin] | – | – | – | – | – | ineffective | insolubility

From paper PMC4076841 (Biomaterials, 2014)
